Reference: ChEMBL document CHEMBL3414425, “Synthesis and biological evaluation of new imidazo[2,1-b][1,3,4]thiadiazole-benzimidazole derivatives” (Eur J Med Chem, 2015)
Converted amounts (≈) assume the structure as drawn. The source made the active and inactive calls. The rule behind the calls is not given here.

Tests used:
[1] = system: Mycobacterium tuberculosis; test: Antitubercular activity against Mycobacterium tuberculosis H37Rv ATCC 27294/XDR-TB incubated for 28 days by agar dilution method; type: functional; conditions: 672 h
How it was run: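 Agar dilution: two-fold dilutions in Middlebrook 7H11 agar with OADC. Inoculum from fresh 7H11/OADC slants adjusted to 1 mg/mL wet weight in 0.05% Tween 80 saline, diluted 10^-2 (~10⁷ cfu/mL); 5 µL spotted per tube. Incubated 37 °C; MIC, lowest concentration fully inhibiting growth, read after 28 days, in triplicate.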

Escherichia coli [2] = test: Antibacterial activity against Escherichia coli at 1 mg/ml incubated for 18 hrs by well plate technique; type: functional
How it was run: (§1)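 Bacteria kept on nutrient agar at 37 °C, grown statically in nutrient broth (start ~10-100 cfu/mL) at 37 °C for 18-24 h. Suspensions diluted in saline and spread on nutrient agar, then wells cut with a cork borer. Compound in DMSO at 1 or 0.5 mg/mL added to wells, 37 °C, 18 h. Inhibition zone diameter measured minus DMSO value; triplicate; streptomycin standard.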

Escherichia coli [3] = test: Antibacterial activity against Escherichia coli at 0.5 mg/ml incubated for 18 hrs by well plate technique; type: functional; how it was run: as §1
Staphylococcus aureus [4] = test: Antibacterial activity against Staphylococcus aureus at 1 mg/ml incubated for 18 hrs by well plate technique; type: functional; how it was run: as §1
Staphylococcus aureus [5] = test: Antibacterial activity against Staphylococcus aureus at 0.5 mg/ml incubated for 18 hrs by well plate technique; type: functional; how it was run: as §1
Pseudomonas aeruginosa [6] = test: Antibacterial activity against Pseudomonas aeruginosa at 1 mg/ml incubated for 18 hrs by well plate technique; type: functional; how it was run: as §1
Pseudomonas aeruginosa [7] = test: Antibacterial activity against Pseudomonas aeruginosa at 0.5 mg/ml incubated for 18 hrs by well plate technique; type: functional; how it was run: as §1
Salmonella typhi [8] = test: Antibacterial activity against Salmonella typhi at 1 mg/ml incubated for 18 hrs by well plate technique; type: functional; conditions: for diameter of the inhibition zone (DIZ): Salmonella enterica subsp. enterica serovar Typhi
How it was run: (§2)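 Well diffusion on nutrient agar; strains kept on nutrient agar at 37 °C, grown statically in nutrient broth 18-24 h at 37 °C, diluted in saline, 0.1 ml spread per plate. Compounds in DMSO at 1 and 0.5 mg/mL added to cork-bored wells; 18 h at 37 °C. Inhibition zone diameter measured, DMSO value subtracted; triplicate; streptomycin reference.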

Salmonella typhi [9] = test: Antibacterial activity against Salmonella typhi at 0.5 mg/ml incubated for 18 hrs by well plate technique; type: functional; conditions: for diameter of the inhibition zone (DIZ): Salmonella enterica subsp. enterica serovar Typhi; how it was run: as §2
Aspergillus flavus [10] = test: Antifungal activity against Aspergillus flavus at 1 mg/ml incubated for 3 days; type: functional; conditions: for zone of inhibition at 1000 µg/mL: 72 h, read-out: IZ
How it was run: (§3)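 Well plate method on potato dextrose agar. Fungal stock suspended in distilled water with Tween 80 and swabbed over plates. Samples in DMSO at 1 and 0.5 mg/mL added to wells, incubated 25 °C for 3 days, then scored for inhibition zones; fluconazole standard.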

Aspergillus flavus [11] = test: Antifungal activity against Aspergillus flavus at 0.5 mg/ml incubated for 3 days; type: functional; conditions: for zone of inhibition at 500 µg/mL: 72 h, read-out: IZ; how it was run: as §3
[12] = system: Chrysosporium keratinophilum; test: Antifungal activity against Chrysosporium keratinophilum at 1 mg/ml incubated for 3 days; type: functional; conditions: for zone of inhibition at 1000 µg/mL: 72 h, read-out: IZ; how it was run: as §3
[13] = system: Chrysosporium keratinophilum; test: Antifungal activity against Chrysosporium keratinophilum at 0.5 mg/ml incubated for 3 days; type: functional; conditions: for zone of inhibition at 500 µg/mL: 72 h, read-out: IZ; how it was run: as §3
Candida albicans [14] = test: Antifungal activity against Candida albicans at 1 mg/ml incubated for 3 days; type: functional; conditions: for zone of inhibition at 1000 µg/mL: 72 h, read-out: IZ; how it was run: as §3
Candida albicans [15] = test: Antifungal activity against Candida albicans at 0.5 mg/ml incubated for 3 days; type: functional; conditions: for zone of inhibition at 500 µg/mL: 72 h, read-out: IZ; how it was run: as §3
[16] = Antioxidant activity assessed as DPPH radical scavenging activity incubated for 10 mins by UV-visible spectrometry; type: physicochemical
How it was run: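 DPPH free-radical scavenging; absorbance read at 517 nm against a methanol blank. % scavenging = (A control − A sample)/A control × 100.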

[17] = Salmonella enterica, read-out: DIZ

SMILES	MIC [1]	diameter of the inhibition zone (DIZ) (Escherichia coli [2])	diameter of the inhibition zone (DIZ) (Escherichia coli [3])	diameter of the inhibition zone (DIZ) (Staphylococcus aureus [4])	diameter of the inhibition zone (DIZ) (Staphylococcus aureus [5])	diameter of the inhibition zone (DIZ) (Pseudomonas aeruginosa [6])	diameter of the inhibition zone (DIZ) (Pseudomonas aeruginosa [7])	diameter of the inhibition zone (DIZ) (Salmonella typhi [8])	diameter of the inhibition zone (DIZ) (Salmonella typhi [9])	inhibition zone (IZ) (Aspergillus flavus [10])	inhibition zone (IZ) (Aspergillus flavus [11])	inhibition zone (IZ) [12]	inhibition zone (IZ) [13]	inhibition zone (IZ) (Candida albicans [14])	inhibition zone (IZ) (Candida albicans [15])	inhibition (INH) [16]	also measured
COc1ccc(-c2nc3sc(-c4ccc(C)cc4)nn3c2-c2nc3cc([N+](=O)[O-])ccc3[nH]2)cc1	12.5 µg/mL (≈ 25.9 µM)	inactive	inactive	inactive	inactive	inactive	inactive	inactive	inactive	inactive	inactive	inactive	inactive	inactive	inactive	25.1%	–
Cc1nn2c(-c3nc4cc([N+](=O)[O-])ccc4[nH]3)c(-c3ccc(Cl)cc3)nc2s1	50 µg/mL (≈ 122 µM)	–	–	–	–	–	–	–	–	inactive	inactive	inactive	inactive	inactive	inactive	29.8%	zone of inhibition at 1000 µg/mL (Escherichia coli [2]; read-out: DIZ): 6 mm; zone of inhibition at 500 µg/mL (Escherichia coli [3]; read-out: DIZ): 4 mm; zone of inhibition at 1000 µg/mL (Staphylococcus aureus [4]; read-out: DIZ): 9 mm; zone of inhibition at 500 µg/mL (Staphylococcus aureus [5]; read-out: DIZ): 7 mm; zone of inhibition at 1000 µg/mL (Pseudomonas aeruginosa [6]; read-out: DIZ): 8 mm; zone of inhibition at 500 µg/mL (Pseudomonas aeruginosa [7]; read-out: DIZ): 5 mm; zone of inhibition at 1000 µg/mL (Salmonella typhi [8]; [17]): 6 mm; zone of inhibition at 500 µg/mL (Salmonella typhi [9]; [17]): 4 mm
COc1ccc(-c2nc3sc(C)nn3c2-c2nc3cc([N+](=O)[O-])ccc3[nH]2)cc1	12.5 µg/mL (≈ 30.8 µM)	inactive	inactive	inactive	inactive	inactive	inactive	inactive	inactive	–	–	–	–	–	–	22.6%	zone of inhibition at 1000 µg/mL (Aspergillus flavus [10]): 2 mm; zone of inhibition at 500 µg/mL (Aspergillus flavus [11]): 1 mm; zone of inhibition at 1000 µg/mL [12]: 3 mm; zone of inhibition at 500 µg/mL [13]: 2 mm; zone of inhibition at 1000 µg/mL (Candida albicans [14]): 2 mm; zone of inhibition at 500 µg/mL (Candida albicans [15]): 1 mm
COc1ccc(-c2nc3sc(-c4ccc(F)cc4)nn3c2-c2nc3ccccc3[nH]2)cc1	12.5 µg/mL (≈ 28.3 µM)	inactive	inactive	inactive	inactive	inactive	inactive	inactive	inactive	inactive	inactive	inactive	inactive	inactive	inactive	25.4%	–
Cc1cc(C(C)(C)C)c(O)c(C(C)(C)C)c1 [BUTYLATED HYDROXYTOLUENE]	–	–	–	–	–	–	–	–	–	–	–	–	–	–	–	88.6%	–
NNC(=O)c1ccncc1 [ISONIAZID]	0.1 µg/mL (≈ 0.729 µM)	–	–	–	–	–	–	–	–	–	–	–	–	–	–	–	–
CC[C@@H](CO)NCCN[C@@H](CC)CO [ETHAMBUTOL]	3.13 µg/mL (≈ 15.3 µM)	–	–	–	–	–	–	–	–	–	–	–	–	–	–	–	–
OC(Cn1cncn1)(Cn1cncn1)c1ccc(F)cc1F [FLUCONAZOLE]	–	–	–	–	–	–	–	–	–	–	–	–	–	–	–	–	zone of inhibition at 1000 µg/mL (Aspergillus flavus [10]): 14 mm; zone of inhibition at 500 µg/mL (Aspergillus flavus [11]): 10 mm; zone of inhibition at 1000 µg/mL [12]: 16 mm; zone of inhibition at 500 µg/mL [13]: 14 mm; zone of inhibition at 1000 µg/mL (Candida albicans [14]): 23 mm; zone of inhibition at 500 µg/mL (Candida albicans [15]): 20 mm
